# According to ChEMBL document CHEMBL5038590, “Discovery of G Protein-Biased Ligands against 5-HT7R” (J Med Chem, 2021):
# Key:
# [1] = target: T1, 5-hydroxytryptamine receptor 7 (Homo sapiens, UniProt P34969); assay: Displacement of [3H] D-lysergic acid diethylamide from 5-HT7R (unknown origin) transfected in HEK293 cells incubated for 1.5 hrs by microbeta scintillation counter analysis; assay type: cell-based; conditions: read-out: Ki
# [2] = target: T1, 5-hydroxytryptamine receptor 7; assay: Agonist activity at 5-HT7R (unknown origin) transfected in HEK293 cells expressing tTA-dependent luciferase reporter and beta arrestin 2-TEV fusion gene assessed as beta arrestin recruitment incubated for 22 hrs by Tango assay; assay type: functional, cell-based; conditions: hek293
# [3] = target: T2, 5-hydroxytryptamine receptor 1A (Homo sapiens, UniProt P08908); assay: Binding affinity to 5-HT1AR (unknown origin)
# T2 sequence (P08908 whole entry): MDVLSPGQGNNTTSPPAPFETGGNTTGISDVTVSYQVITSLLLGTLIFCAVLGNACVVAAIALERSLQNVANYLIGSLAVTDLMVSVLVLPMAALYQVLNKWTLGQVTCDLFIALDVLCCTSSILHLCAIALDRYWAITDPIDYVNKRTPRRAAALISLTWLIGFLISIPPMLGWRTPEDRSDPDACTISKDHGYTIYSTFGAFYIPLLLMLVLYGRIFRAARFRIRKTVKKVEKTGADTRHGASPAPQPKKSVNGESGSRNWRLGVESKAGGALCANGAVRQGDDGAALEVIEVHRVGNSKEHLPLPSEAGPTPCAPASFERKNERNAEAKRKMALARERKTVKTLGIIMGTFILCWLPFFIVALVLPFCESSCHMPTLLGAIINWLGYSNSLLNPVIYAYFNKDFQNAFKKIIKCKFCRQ
# In short: (§1)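 Run by the NIMH Psychoactive Drug Screening Program as competition radioligand binding on crude membranes of cells expressing the recombinant receptor. Eleven dilutions (0.05 nM–50 μM, prepared at 5× assay concentration) were made in 50 mM Tris-HCl, 10 mM MgCl₂, 1 mM EDTA, pH 7.4. Incubation was 1.5 h at rt in the dark, followed by GF/B filtration (0.3% PEI) and scintillation counting. IC₅₀ was converted to Ki; at least triplicate.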
# [4] = target: 5-hydroxytryptamine receptor 1B (Homo sapiens, UniProt P28222); assay: Binding affinity to 5-HT1BR (unknown origin); in short: as §1
# [5] = target: 5-hydroxytryptamine receptor 1E (Homo sapiens, UniProt P28566); assay: Binding affinity to 5-HT1ER (unknown origin); in short: as §1
# [6] = target: 5-hydroxytryptamine receptor 2A (Homo sapiens, UniProt P28223); assay: Binding affinity to 5-HT2AR (unknown origin); in short: as §1
# [7] = target: T3, 5-hydroxytryptamine receptor 2C (Homo sapiens, UniProt P28335); assay: Binding affinity to 5-HT2CR (unknown origin); in short: as §1
# T3 sequence (P28335 whole entry): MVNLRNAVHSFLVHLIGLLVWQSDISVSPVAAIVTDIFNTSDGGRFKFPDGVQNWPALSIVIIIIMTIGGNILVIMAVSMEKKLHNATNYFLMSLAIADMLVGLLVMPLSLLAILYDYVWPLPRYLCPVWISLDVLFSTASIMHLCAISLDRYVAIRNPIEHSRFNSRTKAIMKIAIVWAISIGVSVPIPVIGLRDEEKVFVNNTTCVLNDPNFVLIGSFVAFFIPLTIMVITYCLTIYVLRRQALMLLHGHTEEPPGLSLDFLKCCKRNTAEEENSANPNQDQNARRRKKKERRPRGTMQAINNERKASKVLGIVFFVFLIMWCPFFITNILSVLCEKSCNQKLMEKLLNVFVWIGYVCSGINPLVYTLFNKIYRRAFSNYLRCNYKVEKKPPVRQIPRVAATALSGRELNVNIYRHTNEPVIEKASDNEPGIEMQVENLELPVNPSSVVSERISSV
# [8] = target: 5-hydroxytryptamine receptor 5A (Homo sapiens, UniProt P47898); assay: Binding affinity to 5-HT5AR (unknown origin); in short: as §1
# [9] = target: CYP2C19 (Homo sapiens, UniProt P33261); assay: Inhibition of CYP2C19 in human liver microsomes assessed as remaining activity at 10 uM using S-mephenytoin as substrate preincubated for 5 mins followed by addition of NADPH generating system and incubated for 15 mins by LC/MS relative to control; assay type: ADME; conditions: probe S-mephenytoin, time 20 min, read-out: Activity
# In short: (§2)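 Human liver microsomes (0.25 mg/mL) in 0.1 M phosphate pH 7.4 with a five-substrate cocktail: phenacetin 50 μM, diclofenac 10 μM, S-mephenytoin 100 μM, dextromethorphan 5 μM, midazolam 2.5 μM. Compound at 0 (control) or 10 μM. Preincubated 5 min at 37 °C, NADPH-generating system added, 15 min at 37 °C. Stopped with acetonitrile plus internal standard; substrate metabolites measured by LC/MS.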
# [10] = target: CYP2D6 (Homo sapiens, UniProt P10635); assay: Inhibition of CYP2D6 in human liver microsomes assessed as remaining activity at 10 uM using dextromethorphan as substrate preincubated for 5 mins followed by addition of NADPH generating system and incubated for 15 mins by LC/MS relative to control; assay type: ADME; conditions: probe dextromethorphan, time 20 min, read-out: Activity; in short: as §2
# [11] = Half life in ICR mouse plasma at 1 mg/kg, iv measured upto 8 hrs by LC-MS/MS; assay type: ADME, organism-based
# In short: (§3)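 Male ICR mice, 7–8 weeks, 30 ± 5 g; single dose 1 mg/kg iv or 10 mg/kg ip (n = 4 each). Carotid artery blood at 0, 0.08 (iv only), 0.25, 0.5, 1, 2, 4, 6, 8 h. Plasma precipitated with acetonitrile containing internal standard, quantified by LC–MS/MS. Parameters by non-compartmental analysis; AUClast by trapezoidal rule; values mean ± SD.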
# [12] = AUClast in ICR mouse plasma at 1 mg/kg, iv measured upto 8 hrs by LC-MS/MS analysis; assay type: ADME, organism-based; design: route intravenous, dose 1 mg/kg, time <=8; in short: as §3
# [13] = AUClast in ICR mouse plasma at 10 mg/kg, ip measured upto 8 hrs by LC-MS/MS analysis; assay type: ADME, organism-based; design: route intraperitoneal, dose 10 mg/kg, time <=8; in short: as §3
# [14] = MRTinfinity in ICR mouse plasma at 10 mg/kg, ip measured upto 8 hrs by LC-MS/MS analysis; assay type: ADME, organism-based; in short: as §3
# [15] = Volume of distribution in steady state in ICR mouse plasma at 1 mg/kg, iv measured upto 8 hrs by LC-MS/MS analysis; assay type: ADME, organism-based; conditions: read-out: Vdss; in short: as §3
# [16] = Bioavailability in ICR mouse plasma at 10 mg/kg, ip measured upto 8 hrs by LC-MS/MS analysis; assay type: ADME, organism-based; in short: as §3
# [17] = tested on: Mus musculus; assay: Effect on wild type mouse assessed as time taken for duration of self grooming at 5 mg/kg, ip after 30 mins under 40 lux lighting (reference value: 43.7 +/- 10.8 sec); assay type: functional; conditions: 0.5 h
# [18] = tested on: Mus musculus; assay: Effect on shank3-/- mouse model of autism spectrum disorder assessed as time taken for duration of self grooming at 5 mg/kg, ip after 30 mins under 40 lux lighting (reference value: 224 +/- 47.4 sec); assay type: functional; conditions: 0.5 h
# [19] = tested on: Mus musculus; assay: Effect on shank3-/- mouse model of autism spectrum disorder assessed as time taken for duration of self grooming at 5 mg/kg, ip pretreated for 10 mins in presence of SB269970 followed by compound addition and measured after 30 mins under 40 lux lighting (reference value: 224 +/- 47.4 sec); assay type: functional; conditions: 0.5 h
# [20] = target: T1, 5-hydroxytryptamine receptor 7
# T1 sequence (P34969 whole entry, the tested form may be a part): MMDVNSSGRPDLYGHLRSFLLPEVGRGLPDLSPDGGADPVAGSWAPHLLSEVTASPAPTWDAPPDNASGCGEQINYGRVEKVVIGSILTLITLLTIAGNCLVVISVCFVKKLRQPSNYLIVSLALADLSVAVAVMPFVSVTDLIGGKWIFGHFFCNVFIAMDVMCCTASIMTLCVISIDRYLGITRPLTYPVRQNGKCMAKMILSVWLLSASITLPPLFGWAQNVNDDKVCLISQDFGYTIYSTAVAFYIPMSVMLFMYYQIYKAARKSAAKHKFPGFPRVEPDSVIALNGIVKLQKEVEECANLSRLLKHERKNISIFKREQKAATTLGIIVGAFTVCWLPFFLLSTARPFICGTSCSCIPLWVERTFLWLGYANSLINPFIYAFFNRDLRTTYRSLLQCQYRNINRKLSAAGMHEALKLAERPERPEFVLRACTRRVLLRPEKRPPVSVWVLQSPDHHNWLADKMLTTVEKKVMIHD
# Sequence of 5-hydroxytryptamine receptor 1E (P28566 whole entry): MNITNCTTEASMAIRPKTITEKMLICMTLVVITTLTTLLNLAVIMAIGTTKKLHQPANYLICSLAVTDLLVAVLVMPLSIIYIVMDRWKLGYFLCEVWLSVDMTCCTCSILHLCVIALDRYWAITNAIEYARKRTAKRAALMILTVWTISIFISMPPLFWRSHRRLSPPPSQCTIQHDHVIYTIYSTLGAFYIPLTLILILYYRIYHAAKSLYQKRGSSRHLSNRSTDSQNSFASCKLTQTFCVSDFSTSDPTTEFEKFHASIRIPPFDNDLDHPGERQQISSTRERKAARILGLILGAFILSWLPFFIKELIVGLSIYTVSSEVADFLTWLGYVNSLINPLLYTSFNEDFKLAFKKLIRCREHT
# Sequence of 5-hydroxytryptamine receptor 5A (P47898 whole entry): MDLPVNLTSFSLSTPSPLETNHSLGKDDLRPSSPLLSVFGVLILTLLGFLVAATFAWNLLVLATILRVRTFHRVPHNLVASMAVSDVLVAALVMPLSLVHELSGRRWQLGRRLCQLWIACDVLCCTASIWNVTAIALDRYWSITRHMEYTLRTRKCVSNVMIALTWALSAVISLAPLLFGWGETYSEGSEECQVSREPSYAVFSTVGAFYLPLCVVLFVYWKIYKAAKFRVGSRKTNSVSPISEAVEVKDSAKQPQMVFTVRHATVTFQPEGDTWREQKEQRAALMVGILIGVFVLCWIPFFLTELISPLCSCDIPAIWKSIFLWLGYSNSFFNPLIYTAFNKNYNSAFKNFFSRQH
# Sequence of 5-hydroxytryptamine receptor 1B (P28222 whole entry): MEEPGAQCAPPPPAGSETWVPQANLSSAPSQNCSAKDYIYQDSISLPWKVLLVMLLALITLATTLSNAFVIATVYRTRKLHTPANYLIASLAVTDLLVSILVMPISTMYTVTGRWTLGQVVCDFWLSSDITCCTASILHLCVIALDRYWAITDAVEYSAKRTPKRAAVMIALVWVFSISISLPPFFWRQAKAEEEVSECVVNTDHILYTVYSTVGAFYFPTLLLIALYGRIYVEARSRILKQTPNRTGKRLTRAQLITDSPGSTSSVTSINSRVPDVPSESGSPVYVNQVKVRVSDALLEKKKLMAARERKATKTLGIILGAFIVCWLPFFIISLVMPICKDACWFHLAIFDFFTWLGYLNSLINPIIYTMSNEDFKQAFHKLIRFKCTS
# Sequence of 5-hydroxytryptamine receptor 2A (P28223 whole entry): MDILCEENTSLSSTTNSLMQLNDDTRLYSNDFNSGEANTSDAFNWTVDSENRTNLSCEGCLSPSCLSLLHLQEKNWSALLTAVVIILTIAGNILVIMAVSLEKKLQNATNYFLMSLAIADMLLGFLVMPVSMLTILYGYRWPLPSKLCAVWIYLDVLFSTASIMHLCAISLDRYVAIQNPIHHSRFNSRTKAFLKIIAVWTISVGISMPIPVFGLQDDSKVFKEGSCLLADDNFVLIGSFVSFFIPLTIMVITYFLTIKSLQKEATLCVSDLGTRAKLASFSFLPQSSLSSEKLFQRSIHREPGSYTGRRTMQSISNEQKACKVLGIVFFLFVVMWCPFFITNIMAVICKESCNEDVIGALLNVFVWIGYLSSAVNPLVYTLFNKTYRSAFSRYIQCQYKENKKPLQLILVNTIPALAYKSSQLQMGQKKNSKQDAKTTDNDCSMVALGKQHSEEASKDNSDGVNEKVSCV
# Sequence of CYP2C19 (P33261 whole entry): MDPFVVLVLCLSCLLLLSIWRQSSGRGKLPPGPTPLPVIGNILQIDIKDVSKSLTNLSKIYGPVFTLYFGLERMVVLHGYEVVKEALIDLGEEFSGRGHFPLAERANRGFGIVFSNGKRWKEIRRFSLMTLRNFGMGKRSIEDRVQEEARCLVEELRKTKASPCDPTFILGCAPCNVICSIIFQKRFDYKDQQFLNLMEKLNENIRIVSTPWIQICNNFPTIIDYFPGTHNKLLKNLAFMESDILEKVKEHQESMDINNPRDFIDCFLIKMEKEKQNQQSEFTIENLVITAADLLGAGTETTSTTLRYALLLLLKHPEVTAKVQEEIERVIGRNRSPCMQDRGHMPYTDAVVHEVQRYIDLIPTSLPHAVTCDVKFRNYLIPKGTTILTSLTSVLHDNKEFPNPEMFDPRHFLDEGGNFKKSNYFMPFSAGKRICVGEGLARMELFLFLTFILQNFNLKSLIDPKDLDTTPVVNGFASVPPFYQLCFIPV
# Sequence of CYP2D6 (P10635 whole entry): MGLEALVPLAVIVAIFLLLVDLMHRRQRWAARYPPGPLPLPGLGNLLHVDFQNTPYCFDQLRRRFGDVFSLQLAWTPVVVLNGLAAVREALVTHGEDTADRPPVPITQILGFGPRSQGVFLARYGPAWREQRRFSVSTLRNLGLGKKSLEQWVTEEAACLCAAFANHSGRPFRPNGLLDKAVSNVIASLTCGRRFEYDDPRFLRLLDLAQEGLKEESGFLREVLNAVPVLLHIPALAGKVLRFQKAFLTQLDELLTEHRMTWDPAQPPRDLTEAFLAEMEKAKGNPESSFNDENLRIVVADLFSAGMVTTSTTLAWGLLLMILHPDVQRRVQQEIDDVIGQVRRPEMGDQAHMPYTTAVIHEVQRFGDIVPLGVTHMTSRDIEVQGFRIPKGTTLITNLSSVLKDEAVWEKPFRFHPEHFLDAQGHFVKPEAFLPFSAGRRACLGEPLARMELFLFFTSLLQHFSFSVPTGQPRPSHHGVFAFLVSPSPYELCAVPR
smiles,measurement,setting,value
CCNCCc1ccc(Cl)c(-c2ccccc2OC)c1.Cl,Ki,[1],2.8 nM
same,EC50,[2],Not Active
same,Ki,[3],52 nM
same,Ki,[4],580 nM
same,Ki,[5],2600 nM
same,Ki,[6],520 nM
same,Ki,[7],> 10000 nM
same,Ki,[8],700 nM
same,"activity at 0.25 h, 10 µM",[9],90.3%
same,"activity at 0.25 h, 10 µM",[10],88.7%
same,half-life,[11],30 min
same,AUC(0-t) at 8 h,[12],32.9 ng·h/mL
same,AUC(0-t) at 8 h,[13],442 ng·h/mL
same,MRT inf,[14],78 min
same,Vd,[15],19.5 L/kg
same,bioavailability,[16],134%
same,Time,[17],107 s
same,Time,[18],553 s
same,Time,[19],166 s
same,EC50,[20],180 nM
